Results published in ChEMBL document CHEMBL4364284, “Design, Synthesis, and Efficacy Testing of Nitroethylene- and 7-Nitrobenzoxadiazol-Based Flavodoxin Inhibitors against Helicobacter pylori Drug-Resistant Clinical Strains and in Helicobacter pylori-Infected Mice” (J Med Chem, 2019).
In brackets after ≈: the same amount, converted by molar mass. Activity calls are given as the source filed them. No cut-off for these calls is given here.

How the values were obtained:
[1] = test system: Helicobacter pylori; assay: Antibacterial activity against Helicobacter pylori SS1 infected in NMRI mouse assessed as reduction in gastric colonization at 0.1 to 1 mg/100g, po administered daily via gavage for 8 days starting from 1 week post-infection and measured 8 days post-last dose; format: functional, organism-based
Outline: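 From day 8, compound given daily by oral gavage for 8 days in 100 μL of 5–10% DMSO/95–90% olive oil. Sacrificed day 24; stomach homogenate CFU/g counted after 5 days microaerophilic culture at 37 °C. Infected vehicle-treated controls; Mann-Whitney U and unpaired t tests, p ≤ 0.05.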

[2] = molecular target: T1, Flavodoxin (Helicobacter pylori (strain ATCC 700392 / 26695) (Campylobacter pylori)) (UniProt O25776); assay: Binding affinity to Helicobacter pylori flavodoxin by thermal upshift assay
T1 sequence (whole entry): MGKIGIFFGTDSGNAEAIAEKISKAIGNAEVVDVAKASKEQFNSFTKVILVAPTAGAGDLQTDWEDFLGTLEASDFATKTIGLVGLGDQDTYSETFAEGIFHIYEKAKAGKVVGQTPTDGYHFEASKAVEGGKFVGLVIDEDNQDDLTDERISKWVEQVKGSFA

[3] = molecular target: T1, Flavodoxin (Helicobacter pylori (strain ATCC 700392 / 26695) (Campylobacter pylori)); assay: Inhibition of flavodoxin in Helicobacter pylori ATCC 700392 26695 assessed as reduction in bacterial growth measured after 48 hrs by resazurin staining-based microdilution method; settings: Helicobacter pylori 26695
Outline: (§1)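 Broth microdilution in brain heart infusion with 4% FBS. Inoculum diluted to OD600 0.01. Two-fold dilutions from a DMSO stock cover 64–0.031 μg/mL, with DMSO ≤1% v/v. Incubated 48 h at 37 °C under microaerophilic conditions. MIC is the lowest concentration giving complete growth inhibition, read by resazurin colour change and confirmed by spotting on blood agar. Run twice in triplicate.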

[4] = molecular target: T1, Flavodoxin (Helicobacter pylori (strain ATCC 700392 / 26695) (Campylobacter pylori)); assay: Binding affinity to Helicobacter pylori flavodoxin by isothermal titration calorimetric method
[5] = test system: Staphylococcus aureus; assay: Effect on growth of Staphylococcus aureus ATCC 1228 after 48 hrs by resazurin-dye based microdilution assay; format: organism-based
[6] = Toxicity in NMRI mouse assessed as change in body weight at 0.1 to 1 mg/100g, po administered daily via gavage for 8 days; format: organism-based; settings: in vivo, 192 h
[7] = Toxicity in NMRI mouse infected with Helicobacter pylori SS1 assessed as change in body weight at 0.1 to 1 mg/100g, po administered daily via gavage for 8 days starting from 1 week post-infection; format: organism-based; settings: in vivo
[8] = Therapeutic index, ratio of MCC50 for human HeLa cells to MIC for inhibition of flavodoxin in Helicobacter pylori SS1 assessed as reduction in bacterial growth; format: toxicity; settings: HeLa cells versus Helicobacter pylori SS1, read-out: TI
Outline: (§2)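 TI is MCC50/MIC. For MCC50, HeLa cells (30 000/well, DMEM with 10% FBS) were exposed to compound at 25–1000 μM final. Viability by XTT at 450/650 nm; MCC50 is the concentration giving 50% lysis from viability curves. Run twice in triplicate.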

[9] = Toxicity in NMRI mouse infected with Helicobacter pylori SS1 assessed as change in appetite at 0.1 to 1 mg/100g, po administered daily via gavage for 8 days starting from 1 week post-infection; format: organism-based; settings: in vivo
[10] = Therapeutic index, ratio of MCC50 for human HeLa cells to MIC for inhibition of flavodoxin in Mnz-resistant Helicobacter pylori NCTC 11637 ATCC 43504 assessed as reduction in bacterial growth; format: toxicity; settings: read-out: TI; outline: as §2
[11] = Cytotoxicity against human HeLa cells assessed as reduction in cell viability by XTT assay; format: cell-based; settings: read-out: MCC50
Outline: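 HeLa cells grown in DMEM with 10% FBS, penicillin and streptomycin at 37 °C, 5% CO2; 30 000 cells/well. XTT viability read at 450 and 650 nm. MCC50 (50% lysis) came from viability-versus-concentration curves. Two experiments, each in triplicate.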

[12] = molecular target: T1, Flavodoxin (Helicobacter pylori (strain ATCC 700392 / 26695) (Campylobacter pylori)); assay: Inhibition of flavodoxin in Mnz-resistant Helicobacter pylori NCTC 11637 ATCC 43504 assessed as reduction in bacterial growth measured after 48 hrs by resazurin staining-based microdilution method; settings: Helicobacter pylori NCTC 11637 = CCUG 17874 = ATCC 43504; outline: as §1
[13] = molecular target: T1, Flavodoxin (Helicobacter pylori (strain ATCC 700392 / 26695) (Campylobacter pylori)); assay: Inhibition of flavodoxin in Helicobacter pylori SS1 assessed as reduction in bacterial growth measured after 48 hrs by resazurin staining-based microdilution method; outline: as §1
[14] = Therapeutic index, ratio of MCC50 for human HeLa cells to MIC for inhibition of flavodoxin in Helicobacter pylori ATCC 700392 26695 assessed as reduction in bacterial growth; format: toxicity; settings: HeLa cells versus Helicobacter pylori ATCC 700392 26695, read-out: TI; outline: as §2
[15] = test system: Escherichia coli; assay: Effect on growth of Escherichia coli DH5[alpha] after 48 hrs by resazurin-dye based microdilution assay; format: organism-based
[16] = Toxicity in NMRI mouse assessed as change in body weight at 10 to 20 mg/100g, po administered daily via gavage for 8 days; format: organism-based; settings: in vivo, 192 h
[17] = molecular target: T1, Flavodoxin (Helicobacter pylori (strain ATCC 700392 / 26695) (Campylobacter pylori)); assay: Inhibition of flavodoxin in clarithromycin/metronidazole-resistant Helicobacter pylori isolate 4 assessed as reduction in bacterial growth measured after 48 hrs by resazurin staining-based microdilution method
Outline: (§3)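 Clinical isolates from gastric biopsies of patients who failed ≥2 therapies; resistance classified by EUCAST breakpoints. […] Read by resazurin colour change as the lowest concentration giving complete growth inhibition.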

[18] = molecular target: T1, Flavodoxin (Helicobacter pylori (strain ATCC 700392 / 26695) (Campylobacter pylori)); assay: Inhibition of flavodoxin in rifampicin-resistant Helicobacter pylori isolate 5 assessed as reduction in bacterial growth measured after 48 hrs by resazurin staining-based microdilution method; outline: as §3
[19] = Toxicity in NMRI mouse infected with Helicobacter pylori SS1 assessed as change in body weight at 10 to 20 mg/100g, po administered daily via gavage for 8 days starting from 1 week post-infection; format: organism-based; settings: in vivo
Outline: (§4)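 Female 6-week-old SPF NMRI mice infected orogastrically with Hp SS1 on days 1 and 3. Compound in 5–10% DMSO/olive oil (100 μL) given by daily oral gavage for 8 days from day 8. Body weight and appetite were monitored during treatment; infected controls received vehicle alone.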

[20] = Toxicity in NMRI mouse infected with Helicobacter pylori SS1 assessed as change in appetite at 10 to 20 mg/100g, po administered daily via gavage for 8 days starting from 1 week post-infection; format: organism-based; settings: in vivo; outline: as §4
[21] = Therapeutic index, ratio of MCC50 for human HeLa cells to MIC for inhibition of flavodoxin in metronidazole-resistant Helicobacter pylori isolate 1 assessed as reduction in bacterial growth; format: toxicity; settings: read-out: TI; outline: as §2
[22] = Therapeutic index, ratio of MCC50 for human HeLa cells to MIC for inhibition of flavodoxin in rifampicin-resistant Helicobacter pylori isolate 5 assessed as reduction in bacterial growth; format: toxicity; settings: read-out: TI; outline: as §2
[23] = molecular target: T1, Flavodoxin (Helicobacter pylori (strain ATCC 700392 / 26695) (Campylobacter pylori)); assay: Inhibition of flavodoxin in metronidazole-resistant Helicobacter pylori isolate 1 assessed as reduction in bacterial growth measured after 48 hrs by resazurin staining-based microdilution method; outline: as §3
[24] = Therapeutic index, ratio of MCC50 for human HeLa cells to MIC for inhibition of flavodoxin in metronidazole-resistant Helicobacter pylori isolate 3 assessed as reduction in bacterial growth; format: toxicity; settings: read-out: TI; outline: as §2
[25] = Therapeutic index, ratio of MCC50 for human HeLa cells to MIC for inhibition of flavodoxin in metronidazole-resistant Helicobacter pylori isolate 2 assessed as reduction in bacterial growth; format: toxicity; settings: read-out: TI; outline: as §2
[26] = molecular target: T1, Flavodoxin (Helicobacter pylori (strain ATCC 700392 / 26695) (Campylobacter pylori)); assay: Inhibition of flavodoxin in metronidazole-resistant Helicobacter pylori isolate 2 assessed as reduction in bacterial growth measured after 48 hrs by resazurin staining-based microdilution method; outline: as §3
[27] = molecular target: T1, Flavodoxin (Helicobacter pylori (strain ATCC 700392 / 26695) (Campylobacter pylori)); assay: Inhibition of flavodoxin in clarithromycin/metronidazole-resistant Helicobacter pylori isolate 6 assessed as reduction in bacterial growth measured after 48 hrs by resazurin staining-based microdilution method
[28] = Therapeutic index, ratio of MCC50 for human HeLa cells to MIC for inhibition of flavodoxin in clarithromycin/metronidazole-resistant Helicobacter pylori isolate 4 assessed as reduction in bacterial growth; format: toxicity; settings: read-out: TI; outline: as §2
[29] = Therapeutic index, ratio of MCC50 for human HeLa cells to MIC for inhibition of flavodoxin in clarithromycin/metronidazole-resistant Helicobacter pylori isolate 6 assessed as reduction in bacterial growth; format: toxicity; settings: read-out: TI; outline: as §2
[30] = test system: Helicobacter pylori; assay: Antibacterial activity against Helicobacter pylori SS1 infected in NMRI mouse assessed as reduction in gastric colonization at 10 mg/100g, po administered daily via gavage for 8 days starting from 1 week post-infection and measured 8 days post-last dose; format: functional, organism-based
Outline: (§5)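 Female 6-week-old SPF NMRI mice, seven per condition, infected orogastrically on days 1 and 3 with 100 μL Hp SS1 (5 × 10^8 CFU/mL). From day 8, 100 μL compound in 5–10% DMSO/95–90% olive oil by daily oral gavage for 8 days. Infected controls got vehicle. Killed day 24; stomach homogenates plated 5 days at 37 °C microaerophilic; CFU/g tissue versus control. Mann-Whitney U and unpaired t tests, p ≤ 0.05.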

[31] = test system: Helicobacter pylori; assay: Antibacterial activity against Helicobacter pylori SS1 infected in NMRI mouse assessed as bacterial eradication at 10 mg/100g, po administered daily via gavage for 8 days starting from 1 week post-infection and measured 8 days post-last dose; format: functional, organism-based; outline: as §5

| Structure (SMILES) | Activity [2] | MIC [3] | Activity [4] | Activity [5] | selectivity ratio [8] | selectivity ratio [10] | CC50 [11] | MIC [12] | MIC [13] | selectivity ratio [14] | Activity [15] | Activity [16] | Activity [19] | Activity [20] | also measured |
| --- | --- | --- | --- | --- | --- | --- | --- | --- | --- | --- | --- | --- | --- | --- | --- |
| O=[N+]([O-])/C=C/c1cc(C(F)(F)F)cc(C(F)(F)F)c1 | Active | 1.8 µM (≈ 0.513 µg/mL) | Active | Non-Toxic | 8.3 | 4.3 | 15 µM | 3.5 µM (≈ 0.998 µg/mL) | 1.8 µM (≈ 0.513 µg/mL) | 8.3 | Non-Toxic |  |  |  | Activity [1]: inactive; Activity [6]: Non-Toxic; Activity [7]: Non-Toxic; Activity [9]: Non-Toxic |
| COc1ccc(CSc2cc(Cl)c(N)c3nonc23)cc1 | Active | 5.9 µM (≈ 1.9 µg/mL) | Active | Non-Toxic | > 170 | > 85 | > 1000 µM | 11.8 µM (≈ 3.8 µg/mL) | 5.9 µM (≈ 1.9 µg/mL) | > 170 | Non-Toxic | Non-Toxic | Non-Toxic | Non-Toxic | inhibition [17]: Active; inhibition [18]: Active; selectivity ratio [21]: 161; selectivity ratio [22]: 40; inhibition [23]: Active; selectivity ratio [24]: 10; selectivity ratio [25]: 322; inhibition [26]: Active; inhibition [27]: Active; selectivity ratio [28]: 80; selectivity ratio [29]: 322 |
| O/N=C1\Cc2cc(Cl)cc(Cl)c2OC1c1ccc(F)cc1 (stereo unspecified) | Active | 6.1 µM (≈ 1.99 µg/mL) | Active | Non-Toxic | 10 | 19 | 117 µM | 6.1 µM (≈ 1.99 µg/mL) | 12 µM (≈ 3.91 µg/mL) | 19 | Non-Toxic | Non-Toxic | Non-Toxic | Non-Toxic | Activity [30]: Active; Activity [31]: inactive |
